# What was measured:
# Format in all cases: functional
# Streptococcus oralis [1] = assay: Antimicrobial activity against Streptococcus oralis ATCC 10557 with gyrA Ser114Gly, and parC Ser52Gly, Asn91Asp mutation by broth dilution method
# Outline: (§1)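 Ciprofloxacin and levofloxacin MICs were determined by broth dilution following CLSI (formerly NCCLS) guidance. S. pneumoniae ATCC 6303 and ATCC 49619 served as control strains. Reference strains were S. mitis ATCC 49456 and S. oralis ATCC 10557. The clinical isolates came from patients at a Hong Kong teaching hospital.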
# Streptococcus oralis [2] = assay: Antimicrobial activity against Streptococcus oralis HK575 with gyrA Ser114Gly, Leu155Val and parC Ser52Gly, Asn91Asp, Pro140Ser mutation by broth dilution method; outline: as §1
# Streptococcus oralis [3] = assay: Antimicrobial activity against Streptococcus oralis HK232 with gyrA Ser114Gly, and parC Ser52Gly, Asn91Asp mutation by broth dilution method; outline: as §1
# Streptococcus oralis [4] = assay: Antimicrobial activity against Streptococcus oralis HK417 with gyrA Ser114Gly, and parC Ser52Gly, Asn91Asp mutation by broth dilution method; outline: as §1
# Streptococcus oralis [5] = assay: Antimicrobial activity against Streptococcus oralis HK496 with gyrA Ser114Gly, and parC Ser52Gly, Asn91Asp mutation by broth dilution method; outline: as §1
# Streptococcus oralis [6] = assay: Antimicrobial activity against Streptococcus oralis HK553 with gyrA Ser114Gly, and parC Ser52Gly, Asn91Asp mutation by broth dilution method; outline: as §1
# Streptococcus oralis [7] = assay: Antimicrobial activity against Streptococcus oralis HK62 with gyrA Ser114Gly, and parC Ser52Gly, Asn91Asp mutation by broth dilution method; outline: as §1
# Streptococcus oralis [8] = assay: Antimicrobial activity against Streptococcus oralis HK122 with gyrA Ser114Gly, and parC Ser52Gly, Asn91Asp mutation by broth dilution method; outline: as §1
# Streptococcus oralis [9] = assay: Antimicrobial activity against Streptococcus oralis HK123 with gyrA Ser114Gly, and parC Ser52Gly, Asn91Asp mutation by broth dilution method; outline: as §1
# Streptococcus oralis [10] = assay: Antimicrobial activity against Streptococcus oralis HK271 with gyrA Ser114Gly, and parC Ser52Gly, Asn91Asp mutation by broth dilution method; outline: as §1
# Streptococcus oralis [11] = assay: Antimicrobial activity against Streptococcus oralis HK300 with gyrA Ser114Gly, and parC Ser52Gly, Asn91Asp mutation by broth dilution method; outline: as §1
# Streptococcus oralis [12] = assay: Antimicrobial activity against Streptococcus oralis HK312 with gyrA Ser114Gly, and parC Ser52Gly, Asn91Asp mutation by broth dilution method; outline: as §1
# Streptococcus oralis [13] = assay: Antimicrobial activity against Streptococcus oralis HK51with gyrA Ser114Gly, and parC Ser52Gly, Asn91Asp mutation by broth dilution method; outline: as §1
# Streptococcus oralis [14] = assay: Antimicrobial activity against Streptococcus oralis HK299 with gyrA Ser114Gly, and parC Ser52Gly, Asn91Asp mutation by broth dilution method; outline: as §1
# Streptococcus oralis [15] = assay: Antimicrobial activity against Streptococcus oralis HK579 with gyrA Ser114Gly, and parC Ser52Gly, Asn91Asp mutation by broth dilution method; outline: as §1
# Streptococcus oralis [16] = assay: Antimicrobial activity against Streptococcus oralis HK587 with gyrA Ser114Gly, and parC Ser52Gly, Asn91Asp mutation by broth dilution method; outline: as §1
# Streptococcus oralis [17] = assay: Antimicrobial activity against Streptococcus oralis HK386 with gyrA Ser114Gly, and parC Ser52Gly, Asn91Asp mutation by broth dilution method; outline: as §1
# Streptococcus oralis [18] = assay: Antimicrobial activity against Streptococcus oralis HK619 with gyrA Ser114Gly, and parC Ser52Gly, Asn91Asp mutation by broth dilution method; outline: as §1
# Streptococcus oralis [19] = assay: Antimicrobial activity against Streptococcus oralis HK574 with gyrA Ser114Gly, Leu155Val, gyrB Ile385Val, Met483Thr, Ser494Thr and parC Ser52Gly, Asn91Asp mutation by broth dilution method; outline: as §1
# Streptococcus oralis [20] = assay: Antimicrobial activity against Streptococcus oralis HK816 with gyrA Ser81Leu, Ser114Gly and parC Ser52Gly, Ser79Tyr, Asn91Asp mutation by broth dilution method; outline: as §1
# Streptococcus oralis [21] = assay: Antimicrobial activity against Streptococcus oralis HK754 with gyrA Ser81Leu, Ser114Gly, gyrB Ser494Thr, parC Ser52Gly, Asp83Tyr, Asn91Asp and parE Arg447Ser mutation by broth dilution method; outline: as §1
# Streptococcus mitis [22] = assay: Antimicrobial activity against Streptococcus mitis ATCC 49456 with gyrA Ser114Gly, and parC Ser52Gly, Asn91Asp, Glu135Asp mutation by broth dilution method; outline: as §1
# Streptococcus mitis [23] = assay: Antimicrobial activity against Streptococcus mitis HK260 with gyrA Ser114Gly, and parC Ser52Gly, Asn91Asp mutation by broth dilution method; outline: as §1
# Streptococcus mitis [24] = assay: Antimicrobial activity against Streptococcus mitis HK141 with gyrA Ser114Gly, and parC Ser52Gly, Asn91Asp mutation by broth dilution method; outline: as §1
# Streptococcus mitis [25] = assay: Antimicrobial activity against Streptococcus mitis HK188 with gyrA Ser114Gly, and parC Ser52Gly, Asn91Asp, Glu135Asp mutation by broth dilution method; outline: as §1
# Streptococcus mitis [26] = assay: Antimicrobial activity against Streptococcus mitis HK651 with gyrA Ser114Gly, and parC Ser52Gly, Asn91Asp mutation by broth dilution method; outline: as §1
# Streptococcus mitis [27] = assay: Antimicrobial activity against Streptococcus mitis HK137453 with gyrA Ser114Gly, and parC Ser52Gly, Asn91Asp mutation by broth dilution method; outline: as §1
# Streptococcus mitis [28] = assay: Antimicrobial activity against Streptococcus mitis HK680 with gyrA Ser114Gly, and parC Ser52Gly, Asn91Asp mutation by broth dilution method; outline: as §1
# Streptococcus mitis [29] = assay: Antimicrobial activity against Streptococcus mitis HK125807 with gyrA Ser114Gly, and parC Ser52Gly, Asn91Asp mutation by broth dilution method; outline: as §1
# Streptococcus mitis [30] = assay: Antimicrobial activity against Streptococcus mitis HK467 with gyrA Ser114Gly, Leu155Val and parC Ser52Gly, Asn91Asp, mutation by broth dilution method; outline: as §1
# Streptococcus mitis [31] = assay: Antimicrobial activity against Streptococcus mitis HK666 with gyrA Ser114Gly, and parC Ser52Gly, Asn91Asp, Glu135Asp mutation by broth dilution method; outline: as §1
# Streptococcus mitis [32] = assay: Antimicrobial activity against Streptococcus mitis HK135786 with gyrA Ser114Gly, and parC Ser52Gly, Asn91Asp mutation by broth dilution method; outline: as §1
# Streptococcus mitis [33] = assay: Antimicrobial activity against Streptococcus mitis HK29 with gyrA Ser114Gly, and parC Ser52Gly, Asn91Asp mutation by broth dilution method; outline: as §1
# Streptococcus mitis [34] = assay: Antimicrobial activity against Streptococcus mitis HK677 with gyrA Ser81Leu, Ser114Gly, gyrB Ser494Thr, parC Ser52Gly, Asp83Tyr, Asn91Asp and parE Arg447Ser mutation by broth dilution method; outline: as §1
# Streptococcus viridans [35] = assay: Antimicrobial activity against Viridans streptococcus L2 with gyrA Ser114Gly, gyrB Ser494Thr and parC Ser52Gly, Asn91Asp mutation by broth dilution method; outline: as §1
# Streptococcus viridans [36] = assay: Antimicrobial activity against Viridans streptococcus L7 with gyrA Ser114Gly, gyrB Ser494Thr and parC Ser52Gly, Asn91Asp mutation by broth dilution method; outline: as §1
# Streptococcus viridans [37] = assay: Antimicrobial activity against Viridans streptococcus L16 with gyrA Ser114Gly, gyrB Ser494Thr and parC Ser52Gly, Asn91Asp mutation by broth dilution method; outline: as §1
# Streptococcus viridans [38] = assay: Antimicrobial activity against Viridans streptococcus L17 with gyrA Ser114Gly, gyrB Ser494Thr and parC Ser52Gly, Asn91Asp mutation by broth dilution method; outline: as §1
# Streptococcus viridans [39] = assay: Antimicrobial activity against Viridans streptococcus L18 with gyrA Ser114Gly, Asp142Asn, gyrB Ser494Thr and parE Ile460Val mutation by broth dilution method; outline: as §1
# Streptococcus viridans [40] = assay: Antimicrobial activity against Viridans streptococcus L19 with gyrA Ser114Gly, gyrB Ser494Thr, parC Ser52Gly, Asn91Asp and parE Ile460Val mutation by broth dilution method; outline: as §1
# Streptococcus viridans [41] = assay: Antimicrobial activity against Viridans streptococcus L20 with gyrB Ser494Thr, parC Ser52Gly and Asn91Asp mutation by broth dilution method; outline: as §1
# Streptococcus viridans [42] = assay: Antimicrobial activity against Viridans streptococcus L21 with gyrB Ser494Thr and parC Lys137Asn mutation by broth dilution method; outline: as §1
# Streptococcus viridans [43] = assay: Antimicrobial activity against Viridans streptococcus L26 gyrA Ser81Phe and parC Lys137Asn mutation by broth dilution method; outline: as §1
structure (smiles),measurement,setting,value
C[C@H]1COc2c(N3CCN(C)CC3)c(F)cc3c(=O)c(C(=O)O)cn1c23.C[C@H]1COc2c(N3CCN(C)CC3)c(F)cc3c(=O)c(C(=O)O)cn1c23.O [LEVOFLOXACIN],MIC,Streptococcus oralis [1],1 µg/mL
same,MIC,Streptococcus oralis [2],1 µg/mL
same,MIC,Streptococcus oralis [3],1 µg/mL
same,MIC,Streptococcus oralis [4],1 µg/mL
same,MIC,Streptococcus oralis [5],1 µg/mL
same,MIC,Streptococcus oralis [6],1 µg/mL
same,MIC,Streptococcus oralis [7],1 µg/mL
same,MIC,Streptococcus oralis [8],1 µg/mL
same,MIC,Streptococcus oralis [9],1 µg/mL
same,MIC,Streptococcus oralis [10],1 µg/mL
same,MIC,Streptococcus oralis [11],1 µg/mL
same,MIC,Streptococcus oralis [12],1 µg/mL
same,MIC,Streptococcus oralis [13],2 µg/mL
same,MIC,Streptococcus oralis [14],2 µg/mL
same,MIC,Streptococcus oralis [15],2 µg/mL
same,MIC,Streptococcus oralis [16],2 µg/mL
same,MIC,Streptococcus oralis [17],2 µg/mL
same,MIC,Streptococcus oralis [18],2 µg/mL
same,MIC,Streptococcus oralis [19],2 µg/mL
same,MIC,Streptococcus oralis [20],32 µg/mL
same,MIC,Streptococcus oralis [21],≥ 32 µg/mL
same,MIC,Streptococcus mitis [22],1 µg/mL
same,MIC,Streptococcus mitis [23],< 0.25 µg/mL
same,MIC,Streptococcus mitis [24],0.5 µg/mL
same,MIC,Streptococcus mitis [25],0.5 µg/mL
same,MIC,Streptococcus mitis [26],0.5 µg/mL
same,MIC,Streptococcus mitis [27],1 µg/mL
same,MIC,Streptococcus mitis [28],1 µg/mL
same,MIC,Streptococcus mitis [29],1 µg/mL
same,MIC,Streptococcus mitis [30],1 µg/mL
same,MIC,Streptococcus mitis [31],2 µg/mL
same,MIC,Streptococcus mitis [32],1 µg/mL
same,MIC,Streptococcus mitis [33],2 µg/mL
same,MIC,Streptococcus mitis [34],≥ 32 µg/mL
same,MIC,Streptococcus viridans [35],2 µg/mL
same,MIC,Streptococcus viridans [36],2 µg/mL
same,MIC,Streptococcus viridans [37],1 µg/mL
same,MIC,Streptococcus viridans [38],1 µg/mL
same,MIC,Streptococcus viridans [39],2 µg/mL
same,MIC,Streptococcus viridans [40],2 µg/mL
same,MIC,Streptococcus viridans [41],2 µg/mL
same,MIC,Streptococcus viridans [42],2 µg/mL
same,MIC,Streptococcus viridans [43],16 µg/mL

# Reference: ChEMBL document CHEMBL1155167, “Fluoroquinolone resistance in atypical pneumococci and oral streptococci: evidence of horizontal gene transfer of fluoroquinolone resistance determinants from Streptococcus pneumoniae” (2007)
